Measured values from publication PMC10664564 (Chemical Science, 2023).

Assays:
[1] = phase II and III clinical trials, development stopped; cited from earlier work
Recombinant SQS (31-370) = target: T1, Recombinant SQS (31-370) (Homo sapiens, UniProt P37268); assay: In vitro SQS activity assay; format: biochemical; settings: compound at 1 μM, positive control
T1 sequence (P37268 31-370): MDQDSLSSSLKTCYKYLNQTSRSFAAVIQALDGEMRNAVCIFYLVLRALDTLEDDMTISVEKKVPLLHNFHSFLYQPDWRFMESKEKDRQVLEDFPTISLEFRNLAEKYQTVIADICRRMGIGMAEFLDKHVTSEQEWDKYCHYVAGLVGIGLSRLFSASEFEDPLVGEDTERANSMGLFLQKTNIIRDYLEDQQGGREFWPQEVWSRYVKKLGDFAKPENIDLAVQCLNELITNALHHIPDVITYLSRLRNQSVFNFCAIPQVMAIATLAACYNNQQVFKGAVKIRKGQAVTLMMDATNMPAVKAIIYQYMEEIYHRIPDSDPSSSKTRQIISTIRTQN

HeLa cells = assay: Cell viability assay ± MBCD; format: cell-based, human; settings: 72 h
Summary of the method: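 HeLa cells grown 72 h in FBS-containing medium with methyl β-cyclodextrin at 3 mM (a concentration set as non-toxic for HeLa), treated with a range of test compound concentrations; viability read; n = 3, mean ± SD of one biological replicate shown.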

SQS = target: T2, SQS (Homo sapiens, UniProt P37268); assay: Western blot of SQS protein levels in HeLa cells; format: cell-based; settings: 18 h, 10 μM
T2 sequence (P37268 1-417): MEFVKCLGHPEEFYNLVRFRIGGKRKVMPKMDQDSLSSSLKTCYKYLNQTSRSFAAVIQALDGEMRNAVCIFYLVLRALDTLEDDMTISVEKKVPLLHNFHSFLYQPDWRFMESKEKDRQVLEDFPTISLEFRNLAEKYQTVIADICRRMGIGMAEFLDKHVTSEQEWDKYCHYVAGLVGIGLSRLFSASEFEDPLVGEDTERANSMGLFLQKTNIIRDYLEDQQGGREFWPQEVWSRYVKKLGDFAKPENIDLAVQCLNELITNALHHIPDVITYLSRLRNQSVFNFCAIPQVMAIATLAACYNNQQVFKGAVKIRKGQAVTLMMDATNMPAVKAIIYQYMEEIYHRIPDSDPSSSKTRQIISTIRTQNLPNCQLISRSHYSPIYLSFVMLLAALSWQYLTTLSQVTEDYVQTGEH
Summary of the method: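 HeLa cells were exposed to test compound, usually for 18 h, and SQS was detected by western blot (n = 2–4). DC50 and Dmax came from an 18 h dose–response (n = 4, mean ± SEM). A time course used 10 μM. Inhibitor arms were pre-incubated 2 h with MG132 (20 μM), chloroquine (20 μM) or MLN4924 (5 μM). A turnover arm used cycloheximide at 100 μg mL−1.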

Structure (SMILES): COc1cccc([C@H]2O[C@H](CC(=O)N3CCC(CC(=O)O)CC3)C(=O)N(CC(C)(C)COC(C)=O)c3ccc(Cl)cc32)c1OC [TAK-475, lapaquistat acetate]
- clinical safety finding [1]: hepatotoxicity accompanied by elevated bilirubin levels

Structure (SMILES): C=C(CC[C@]12O[C@H](C(=O)O)[C@@](O)(C(=O)O)[C@](C(=O)O)(O1)[C@H](OC(=O)/C=C/[C@@H](C)C[C@@H](C)CC)[C@H]2O)[C@@H](OC(C)=O)[C@H](C)Cc1ccccc1 [ZAA, zaragozic acid A]
- inhibition of SQS activity (Recombinant SQS (31-370)): completety inhibited the reaction
- cell viability under cholesterol depletion (HeLa cells; MBCD 3 mM, 5 and 10 μM): completely abolish cell viability
- cell viability (HeLa cells; standard conditions (DMEM 10% FBS)): neither ZAA nor KY02111 adversely affected cell viability

Structure (SMILES): CCNCCN(CC)c1nc(Nc2ccc3ncoc3c2)nc(N[C@@H](C)C2CCCCC2)n1 [LS-102]
- SQS levels, tool compound alone (SQS): marked accumulation of SQS
